Assay results as given in ChEMBL document CHEMBL3525900, “Pharmacokinetics, distribution, and metabolism of [14C]sunitinib in rats, monkeys, and humans” (Drug Metab Dispos, 2012).

Tests used:
Lung [1] = test: Drug concentration in male albino rat lung assessed as radioactivity per gram of tissue at 20 mg/kg administered as single dose via gastric gavage measured after 6 hrs by autoradiographic analysis; type: ADME, organism-based; set-up: dose 20 mg/kg, dosed compound name [14C]Sunitinib; conditions: in vivo, po
Large intestine = test: Drug concentration in male albino rat large intestine assessed as radioactivity per gram of tissue at 20 mg/kg administered as single dose via gastric gavage measured after 24 hrs by autoradiographic analysis; type: ADME, organism-based; set-up: dose 20 mg/kg, dosed compound name [14C]Sunitinib; conditions: in vivo, po
Adrenal [2] = test: Drug concentration in male Lister Hooded pigmented rat adrenal assessed as radioactivity per gram of tissue at 20 mg/kg administered as single dose via gastric gavage measured after 168 hrs by autoradiographic analysis; type: ADME, organism-based; set-up: dose 20 mg/kg, dosed compound name [14C]Sunitinib; conditions: in vivo, po
[3] = Drug recovery in feces of human at 50 mg, po administered as single dose during 0 to 504 hrs by liquid scintillation counting; type: ADME, organism-based; set-up: dosed compound name [14C]Sunitinib; conditions: in vivo
Pancreas [4] = test: Drug concentration in male albino rat pancreas assessed as radioactivity per gram of tissue at 20 mg/kg administered as single dose via gastric gavage measured after 6 hrs by autoradiographic analysis; type: ADME, organism-based; set-up: dose 20 mg/kg, dosed compound name [14C]Sunitinib; conditions: in vivo, po
[5] = Drug concentration in female albino rat lachrymal gland assessed as radioactivity per gram of tissue at 20 mg/kg administered as single dose via gastric gavage measured after 24 hrs by autoradiographic analysis; type: ADME, organism-based; set-up: dose 20 mg/kg, dosed compound name [14C]Sunitinib; conditions: in vivo, po
How it was run: (§1)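 Sprague Dawley albino rats, ca 7-8 weeks old, dosed once by gastric gavage with [14C]sunitinib L-malate (15 mg freebase/kg, 100 µCi/kg). One male and one female killed by CO2 at 3, 6, 24, 72 and 168 h. Carcasses frozen in solid CO2/hexane, embedded and cut into 30 µm sagittal sections, then freeze-dried. Radioactivity quantified by whole-body autoradiography against standards by regression, background subtracted.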

Small intestine = test: Drug concentration in male Lister Hooded pigmented rat small intestine assessed as radioactivity per gram of tissue at 20 mg/kg administered as single dose via gastric gavage measured after 72 hrs by autoradiographic analysis; type: ADME, organism-based; set-up: dose 20 mg/kg, dosed compound name [14C]Sunitinib; conditions: in vivo, po
Thymus = test: Drug concentration in female albino rat thymus assessed as radioactivity per gram of tissue at 20 mg/kg administered as single dose via gastric gavage measured after 3 hrs by autoradiographic analysis; type: ADME, organism-based; set-up: dose 20 mg/kg, dosed compound name [14C]Sunitinib; conditions: in vivo, po
Adrenal [6] = test: Drug concentration in male albino rat adrenal assessed as radioactivity per gram of tissue at 20 mg/kg administered as single dose via gastric gavage measured after 24 hrs by autoradiographic analysis; type: ADME, organism-based; set-up: dose 20 mg/kg, dosed compound name [14C]Sunitinib; conditions: in vivo, po
[7] = Drug concentration in male albino rat lachrymal gland assessed as radioactivity per gram of tissue at 20 mg/kg administered as single dose via gastric gavage measured after 3 hrs by autoradiographic analysis; type: ADME, organism-based; set-up: dose 20 mg/kg, dosed compound name [14C]Sunitinib; conditions: in vivo, po
[8] = Drug concentration in female albino rat bladder assessed as radioactivity per gram of tissue at 20 mg/kg administered as single dose via gastric gavage measured after 72 hrs by autoradiographic analysis; type: ADME, organism-based, Urinary bladder; set-up: dose 20 mg/kg, dosed compound name [14C]Sunitinib; conditions: in vivo, po
How it was run: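 Sprague Dawley (albino) rats, ca 7-8 weeks old, received a single gastric-gavage dose of [14C]sunitinib L-malate at 20 mg/kg (15 mg freebase/kg, 100 µCi/kg). One animal per sex killed by CO2 at 3, 6, 24, 72 and 168 h, then frozen in CO2/hexane. 30 µm sagittal sections were cut and freeze-dried. Radioactivity per gram quantified by whole-body autoradiography using regression against standards. LOQ 0.04–0.06 µg freebase equiv/g.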

Pancreas [9] = test: Drug concentration in female albino rat pancreas assessed as radioactivity per gram of tissue at 20 mg/kg administered as single dose via gastric gavage measured after 6 hrs by autoradiographic analysis; type: ADME, organism-based; set-up: dose 20 mg/kg, dosed compound name [14C]Sunitinib; conditions: in vivo, po
How it was run: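 Sprague Dawley (albino) and Lister Hooded (pigmented) rats, ca 7-8 weeks old, 179-310 g, acclimated 7 days. Single gavage dose of [14C]sunitinib L-malate (15 mg freebase/kg, 100 µCi/kg). One male and one female killed by CO2 per time point: albino at 3, 6, 24, 72, 168 h; pigmented at 24, 72, 168, 336 h. Carcasses frozen in solid CO2/hexane, 30 µm sagittal sections freeze-dried. Tissue radioactivity read by quantitative whole-body autoradiography against regression of standards, mean background subtracted.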

[10] = Drug concentration in female albino rat skeletal muscle assessed as radioactivity per gram of tissue at 20 mg/kg administered as single dose via gastric gavage measured after 6 hrs by autoradiographic analysis; type: ADME, organism-based; set-up: dose 20 mg/kg, dosed compound name [14C]Sunitinib; conditions: in vivo, po
[11] = Drug concentration in female Lister Hooded pigmented rat pituitary gland assessed as radioactivity per gram of tissue at 20 mg/kg administered as single dose via gastric gavage measured after 24 hrs by autoradiographic analysis; type: ADME, organism-based; set-up: dose 20 mg/kg, dosed compound name [14C]Sunitinib; conditions: in vivo, po
How it was run: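 Lister Hooded (pigmented) rats, ca 7-8 weeks old, acclimated 7 days, given [14C]sunitinib L-malate by gastric gavage at 20 mg/kg (15 mg freebase/kg, 100 µCi/kg). One male and one female killed by CO2 at 24, 72, 168 and 336 h. Carcasses frozen in solid CO2/hexane and embedded in frozen cellulose. 30 µm sagittal cryosections were freeze-dried. Tissue radioactivity measured by quantitative whole-body autoradiography against calibration standards, with background subtracted.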

Liver = test: Drug concentration in male Lister Hooded pigmented rat liver assessed as radioactivity per gram of tissue at 20 mg/kg administered as single dose via gastric gavage measured after 72 hrs by autoradiographic analysis; type: ADME, organism-based; set-up: dose 20 mg/kg, dosed compound name [14C]Sunitinib; conditions: in vivo, po
[12] = Drug recovery in urine of human at 50 mg, po administered as single dose during 0 to 504 hrs by liquid scintillation counting; type: ADME, organism-based; set-up: dosed compound name [14C]Sunitinib; conditions: in vivo
Rattus norvegicus = test: Apparent terminal half life as total radioactivity in male Sprague-Dawley rat plasma at 15 mg/kg, po administered as single dose by LC/MS/MS analysis; type: ADME, organism-based; set-up: dose 15 mg/kg, dosed compound name [14C]Sunitinib, route oral; conditions: in vivo
How it was run: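 Single dose of [14C]sunitinib L-malate as free base, 50 µCi/kg. IV dose was 5 mg/kg by tail vein in 5 females. Oral dose was 15 mg/kg by gavage in 3 females and 3 males. Total radioactivity was by scintillation counting. […] Cmax was read from raw data, t½ by log-linear regression, AUC by linear trapezoidal rule.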

[13] = Drug concentration in male albino rat testis assessed as radioactivity per gram of tissue at 20 mg/kg administered as single dose via gastric gavage measured after 24 hrs by autoradiographic analysis; type: ADME, organism-based; set-up: dose 20 mg/kg, dosed compound name [14C]Sunitinib; conditions: in vivo, po
[14] = Drug concentration in female albino rat salivary gland assessed as radioactivity per gram of tissue at 20 mg/kg administered as single dose via gastric gavage measured after 24 hrs by autoradiographic analysis; type: ADME, organism-based; set-up: dose 20 mg/kg, dosed compound name [14C]Sunitinib; conditions: in vivo, po; how it was run: as §1
Lung [15] = test: Drug concentration in male albino rat lung assessed as radioactivity per gram of tissue at 20 mg/kg administered as single dose via gastric gavage measured after 24 hrs by autoradiographic analysis; type: ADME, organism-based; set-up: dose 20 mg/kg, dosed compound name [14C]Sunitinib; conditions: in vivo, po
[16] = Drug concentration in male albino rat pituitary gland assessed as radioactivity per gram of tissue at 20 mg/kg administered as single dose via gastric gavage measured after 168 hrs by autoradiographic analysis; type: ADME, organism-based; set-up: dose 20 mg/kg, dosed compound name [14C]Sunitinib; conditions: in vivo, po
[17] = Drug concentration in male Lister Hooded pigmented rat pituitary gland assessed as radioactivity per gram of tissue at 20 mg/kg administered as single dose via gastric gavage measured after 72 hrs by autoradiographic analysis; type: ADME, organism-based; set-up: dose 20 mg/kg, dosed compound name [14C]Sunitinib; conditions: in vivo, po
Lung [18] = test: Drug concentration in female albino rat lung assessed as radioactivity per gram of tissue at 20 mg/kg administered as single dose via gastric gavage measured after 24 hrs by autoradiographic analysis; type: ADME, organism-based; set-up: dose 20 mg/kg, dosed compound name [14C]Sunitinib; conditions: in vivo, po; how it was run: as §1
Cynomolgus monkey = test: Cmax as total radioactivity in female cynomolgus monkey plasma at 6 mg/kg, po administered as single dose by LC/MS/MS analysis; type: ADME, organism-based, Macaca fascicularis; set-up: dose 6 mg/kg, dosed compound name [14C]Sunitinib, route oral; conditions: in vivo
How it was run: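 Cynomolgus monkeys of both sexes received one oral gavage of [14C]sunitinib L-malate at 6 mg/kg (37 µCi/kg). Femoral-vein blood was taken into heparin from 0.5 to 336 h. Plasma was kept cold and protected from light, then stored at -80 °C. Total radioactivity was by scintillation counting and sunitinib by methanol-extraction LC-MS-MS. Cmax was from raw data, t½ from the log-linear terminal slope, AUC(0-∞) by linear trapezoidal rule.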

With CCN(CC)CCNC(=O)c1c(C)[nH]c(/[14CH]=C2\C(=O)Nc3ccc(F)cc32)c1C.O=C(O)C[C@H](O)C(=O)O the Radiolabel recovery (Lung [1]) was 17.87 ugequiv, the Radiolabel recovery (Large intestine) was 1.5 ugequiv and the Radiolabel recovery (Adrenal [2]) was 0.74 ugequiv. The Radiolabel recovery [3] was 61%, the Radiolabel recovery (Pancreas [4]) was 9.18 ugequiv and the Radiolabel recovery [5] was 6.79 ugequiv. It also gave a Radiolabel recovery (Small intestine) of 0.07 ugequiv, a Radiolabel recovery (Thymus) of 9.36 ugequiv and a Radiolabel recovery (Adrenal [6]) of 4.11 ugequiv. For the same compound, the Radiolabel recovery [7] was 8.82 ugequiv, the Radiolabel recovery [8] was 0.14 ugequiv and the Radiolabel recovery (Pancreas [9]) was 11.3 ugequiv. For the same compound, the Radiolabel recovery [10] was 3.33 ugequiv, the Radiolabel recovery [11] was 2.87 ugequiv and the Radiolabel recovery (Liver) was 0.22 ugequiv. For the same compound, the Radiolabel recovery [12] was 16%, the t1/2 lambda z (Rattus norvegicus) was 9 h and the Radiolabel recovery [13] was 2.8 ugequiv. It also gave a Radiolabel recovery [14] of 2.65 ugequiv, a Radiolabel recovery (Lung [15]) of 0.87 ugequiv and a Radiolabel recovery [16] of 0.76 ugequiv. For the same compound, the Radiolabel recovery [17] was 1.65 ugequiv, the Radiolabel recovery (Lung [18]) was 1.64 ugequiv and the Cmax (Cynomolgus monkey) was 214 ngequiv/ml.
